# Assay results as given in ChEMBL document CHEMBL1158369, “Hansch analysis of substituted benzoic acid benzylidene/furan-2-yl-methylene hydrazides as antimicrobial agents” (Eur J Med Chem, 2009).
# Legend:
# Candida albicans = experiment: Antifungal activity against Candida albicans after 48 hrs by tube dilution method; format: functional
# In short: (§1)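 Twofold serial dilutions of test and standard compounds in Sabouraud dextrose broth (I.P.); C. albicans incubated 37 °C for 48 h, A. niger 25 °C for 7 d. Growth read visually; MIC is lowest concentration without visible growth.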
# Bacillus subtilis = experiment: Antibacterial activity against Bacillus subtilis after 24 hrs by tube dilution method; format: functional
# In short: (§2)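 Twofold serial dilutions of test and standard compounds in double strength nutrient broth (I.P.); tubes incubated at 37 °C for 24 h. Growth judged visually; MIC taken as lowest concentration with no visible turbidity.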
# Staphylococcus aureus = experiment: Antibacterial activity against Staphylococcus aureus after 24 hrs by tube dilution method; format: functional; in short: as §2
# Escherichia coli = experiment: Antibacterial activity against Escherichia coli after 24 hrs by tube dilution method; format: functional; in short: as §2
# [1] = Lipophilicity, log P of the compound; format: physicochemical; details: octanol/water
# Aspergillus niger = experiment: Antifungal activity against Aspergillus niger after 7 days by tube dilution method; format: functional; in short: as §1
smiles,measurement,setting,value
COc1ccc(/C=N/NC(=O)c2ccc([N+](=O)[O-])cc2)cc1,-logMIC,Candida albicans,1.62
same,-logMIC,Bacillus subtilis,2.25
same,-logMIC,Staphylococcus aureus,1.68
same,-logMIC,Escherichia coli,2.56
same,logP,[1],3.13
same,-logMIC,Aspergillus niger,1.98
COc1ccc(/C=N/NC(=O)c2cc([N+](=O)[O-])cc([N+](=O)[O-])c2)cc1,-logMIC,Candida albicans,1.74
same,-logMIC,Bacillus subtilis,2.42
same,-logMIC,Staphylococcus aureus,2.2
same,-logMIC,Escherichia coli,2.64
same,logP,[1],3.08
same,-logMIC,Aspergillus niger,1.8
Nc1ccc(C(=O)N/N=C/c2cccc([N+](=O)[O-])c2)cc1,-logMIC,Candida albicans,1.66
same,-logMIC,Bacillus subtilis,2.29
same,-logMIC,Staphylococcus aureus,1.98
same,-logMIC,Escherichia coli,2.56
same,logP,[1],2.6
same,-logMIC,Aspergillus niger,1.8
O=C(N/N=C/c1cccc([N+](=O)[O-])c1)c1ccc([N+](=O)[O-])cc1,-logMIC,Candida albicans,1.7
same,-logMIC,Bacillus subtilis,2.09
same,-logMIC,Staphylococcus aureus,1.99
same,-logMIC,Escherichia coli,2.61
same,logP,[1],3.33
same,-logMIC,Aspergillus niger,1.7
COc1ccc(/C=N/NC(=O)c2cccc([N+](=O)[O-])c2)cc1OC,-logMIC,Candida albicans,1.64
same,-logMIC,Bacillus subtilis,2.28
same,-logMIC,Staphylococcus aureus,2.05
same,-logMIC,Escherichia coli,2.63
same,logP,[1],2.87
same,-logMIC,Aspergillus niger,1.75
COc1ccc(/C=N/NC(=O)c2ccc(C)cc2)cc1OC,-logMIC,Candida albicans,1.68
same,-logMIC,Bacillus subtilis,2.58
same,-logMIC,Staphylococcus aureus,2.17
same,-logMIC,Escherichia coli,2.58
same,logP,[1],3.39
same,-logMIC,Aspergillus niger,1.75
O=C(N/N=C/c1ccco1)c1cc([N+](=O)[O-])cc([N+](=O)[O-])c1,-logMIC,Candida albicans,1.69
same,-logMIC,Bacillus subtilis,2.29
same,-logMIC,Staphylococcus aureus,1.99
same,-logMIC,Escherichia coli,2.47
same,logP,[1],2.28
same,-logMIC,Aspergillus niger,1.69
O=C(N/N=C/c1cccc([N+](=O)[O-])c1)c1cc([N+](=O)[O-])ccc1Cl,-logMIC,Candida albicans,1.75
same,-logMIC,Bacillus subtilis,2.65
same,-logMIC,Staphylococcus aureus,2.65
same,-logMIC,Escherichia coli,2.65
same,logP,[1],3.85
same,-logMIC,Aspergillus niger,1.59
COc1ccc(/C=N/NC(=O)c2ccc(Cl)cc2)cc1OC,-logMIC,Candida albicans,1.71
same,-logMIC,Bacillus subtilis,2.61
same,-logMIC,Staphylococcus aureus,2.61
same,-logMIC,Escherichia coli,2.61
same,logP,[1],3.44
same,-logMIC,Aspergillus niger,2.01
COc1ccc(/C=N/NC(=O)c2ccc([N+](=O)[O-])cc2)cc1OC,-logMIC,Candida albicans,1.72
same,-logMIC,Bacillus subtilis,2.34
same,-logMIC,Staphylococcus aureus,1.99
same,-logMIC,Escherichia coli,2.63
same,logP,[1],2.87
same,-logMIC,Aspergillus niger,1.75
COc1ccc(/C=N/NC(=O)c2cc([N+](=O)[O-])cc([N+](=O)[O-])c2)cc1OC,-logMIC,Candida albicans,1.78
same,-logMIC,Bacillus subtilis,2.51
same,-logMIC,Staphylococcus aureus,2.38
same,-logMIC,Escherichia coli,2.68
same,logP,[1],2.83
same,-logMIC,Aspergillus niger,2.08
COc1ccc(/C=N/NC(=O)c2ccc(OC)c(OC)c2)cc1OC,-logMIC,Candida albicans,1.74
same,-logMIC,Bacillus subtilis,2.34
same,-logMIC,Staphylococcus aureus,2.07
same,-logMIC,Escherichia coli,2.64
same,logP,[1],2.42
same,-logMIC,Aspergillus niger,2.04
CCn1cc(C(=O)O)c(=O)c2cc(F)c(N3CCNCC3)cc21 [NORFLOXACIN],-logMIC,Bacillus subtilis,2.61
same,-logMIC,Staphylococcus aureus,2.61
same,-logMIC,Escherichia coli,2.61
COc1ccc(/C=N/NC(=O)c2ccccc2Br)cc1OC,-logMIC,Candida albicans,1.76
same,-logMIC,Bacillus subtilis,2.35
same,-logMIC,Staphylococcus aureus,2.52
same,-logMIC,Escherichia coli,2.63
same,logP,[1],3.71
same,-logMIC,Aspergillus niger,2.06
COc1ccc(/C=N/NC(=O)c2ccc(C)cc2)cc1,-logMIC,Candida albicans,1.63
same,-logMIC,Bacillus subtilis,2.32
same,-logMIC,Staphylococcus aureus,2.24
same,-logMIC,Escherichia coli,2.54
same,logP,[1],3.64
same,-logMIC,Aspergillus niger,1.88
COc1ccc(C(=O)N/N=C/c2ccco2)cc1OC,-logMIC,Candida albicans,1.64
same,-logMIC,Bacillus subtilis,1.98
same,-logMIC,Staphylococcus aureus,1.61
same,-logMIC,Escherichia coli,2.3
same,logP,[1],1.87
same,-logMIC,Aspergillus niger,1.87
COc1ccc(/C=N/NC(=O)c2ccc(N)cc2)cc1,-logMIC,Candida albicans,1.63
same,-logMIC,Bacillus subtilis,2.24
same,-logMIC,Staphylococcus aureus,1.63
same,-logMIC,Escherichia coli,2.54
same,logP,[1],2.39
same,-logMIC,Aspergillus niger,1.8
Cc1ccc(C(=O)N/N=C/c2ccco2)cc1,logP,[1],2.84
COc1ccc(/C=N/NC(=O)c2ccc(N)cc2)cc1OC,-logMIC,Candida albicans,1.68
same,-logMIC,Bacillus subtilis,2.29
same,-logMIC,Staphylococcus aureus,1.94
same,-logMIC,Escherichia coli,2.49
same,logP,[1],2.14
same,-logMIC,Aspergillus niger,1.9
O=C(N/N=C/c1cccc([N+](=O)[O-])c1)c1cccc([N+](=O)[O-])c1,-logMIC,Candida albicans,1.7
same,-logMIC,Bacillus subtilis,2.3
same,-logMIC,Staphylococcus aureus,1.99
same,-logMIC,Escherichia coli,2.61
same,logP,[1],3.33
same,-logMIC,Aspergillus niger,1.7
COc1ccc(/C=N/NC(=O)c2cc([N+](=O)[O-])ccc2Cl)cc1OC,-logMIC,Candida albicans,1.76
same,-logMIC,Bacillus subtilis,2.62
same,-logMIC,Staphylococcus aureus,2.67
same,-logMIC,Escherichia coli,2.67
same,logP,[1],3.39
same,-logMIC,Aspergillus niger,1.95
Cc1ccc(C(=O)N/N=C/c2cccc([N+](=O)[O-])c2)cc1,-logMIC,Candida albicans,1.59
same,-logMIC,Bacillus subtilis,2.4
same,-logMIC,Staphylococcus aureus,2.14
same,-logMIC,Escherichia coli,2.47
same,logP,[1],3.85
same,-logMIC,Aspergillus niger,1.85
OC(Cn1cncn1)(Cn1cncn1)c1ccc(F)cc1F [FLUCONAZOLE],-logMIC,Candida albicans,2.64
same,-logMIC,Aspergillus niger,2.64
COc1ccc(/C=N/NC(=O)c2ccc(OC)c(OC)c2)cc1,-logMIC,Candida albicans,1.68
same,-logMIC,Bacillus subtilis,2.58
same,-logMIC,Staphylococcus aureus,2.17
same,-logMIC,Escherichia coli,2.58
same,logP,[1],3.39
same,-logMIC,Aspergillus niger,1.68
O=C(N/N=C/c1cccc([N+](=O)[O-])c1)c1ccc(Cl)cc1,-logMIC,Candida albicans,1.69
same,-logMIC,Bacillus subtilis,2.59
same,-logMIC,Staphylococcus aureus,2.59
same,-logMIC,Escherichia coli,2.59
same,logP,[1],3.9
same,-logMIC,Aspergillus niger,1.69
COc1ccc(C(=O)N/N=C/c2cccc([N+](=O)[O-])c2)cc1OC,-logMIC,Candida albicans,1.66
same,-logMIC,Bacillus subtilis,2.33
same,-logMIC,Staphylococcus aureus,2.05
same,-logMIC,Escherichia coli,2.63
same,logP,[1],2.87
same,-logMIC,Aspergillus niger,1.72
O=C(N/N=C/c1cccc([N+](=O)[O-])c1)c1ccccc1Br,-logMIC,Candida albicans,1.75
same,-logMIC,Bacillus subtilis,2.65
same,-logMIC,Staphylococcus aureus,2.35
same,-logMIC,Escherichia coli,2.49
same,logP,[1],4.17
same,-logMIC,Aspergillus niger,1.75
